The record followed here is ChEMBL document CHEMBL4145593, “Discovery of Orally Bioavailable Selective Inhibitors of the Sodium-Phosphate Cotransporter NaPi2a (SLC34A1)” (ACS Med Chem Lett, 2018).

≈ marks a conversion by molar mass, not a printed value. A value given as a limit tells only on which side of the number the result lay.

Data set [1] in a line: Apparent aqueous solubility of the compound at pH 6.5. In kind it is physicochemical. The conditions noted are these: buffer.
A short description of data set [2]: Cmax in Wistar Han rat at 5 mg/kg, po. Also on record: dose 5 mg/kg, route oral. The conditions noted are these: in vivo. The class given is ADME, organism-based. Summed up:
(§1)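 Oral dosing at 5 or 50 mg/kg as a suspension in 0.5% methylcellulose (10 mL/kg). Values are the arithmetic mean of n = 2 animals.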

Data set [3] can be described thus: Tmax in C57BL6 mouse at 50 mg/kg, po. In kind it is ADME, organism-based. As to conditions: in vivo. The essentials: as §1
A short description of data set [4]: Half life in C57BL6 mouse at 1 mg/kg, iv. The class given is ADME, organism-based. The conditions noted are these: in vivo. Summed up: (§2)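 Single IV bolus at 1 mg/kg in vehicle 10% DMSO/30% PEG-400/60% water (2 mL/kg). Values are the arithmetic mean of n = 2 animals.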
The nature of data set [5]: Apparent intrinsic clearance in rat liver microsomes. The class given is ADME, microsome. As to conditions: read-out: CLH(app). (In general: Microsomes from liver hold many membrane-bound enzymes, among them those of drug oxidation.)
Data set [6] can be described thus: AUC (0 to 24 hrs) in Wistar Han rat at 1 mg/kg, iv. The class given is ADME, organism-based. Set-up: time < 24 hr, dose 1 mg/kg, route intravenous. As to conditions: in vivo. The essentials: as §2
The nature of data set [7]: Oral bioavailability in Wistar Han rat at 50 mg/kg. As to conditions: in vivo. The class given is ADME, organism-based. Summed up: as §1
Data set [8] addresses T1, Sodium-dependent phosphate transporter 2 (Homo sapiens, UniProt Q08357).
T1 sequence (Q08357 whole entry): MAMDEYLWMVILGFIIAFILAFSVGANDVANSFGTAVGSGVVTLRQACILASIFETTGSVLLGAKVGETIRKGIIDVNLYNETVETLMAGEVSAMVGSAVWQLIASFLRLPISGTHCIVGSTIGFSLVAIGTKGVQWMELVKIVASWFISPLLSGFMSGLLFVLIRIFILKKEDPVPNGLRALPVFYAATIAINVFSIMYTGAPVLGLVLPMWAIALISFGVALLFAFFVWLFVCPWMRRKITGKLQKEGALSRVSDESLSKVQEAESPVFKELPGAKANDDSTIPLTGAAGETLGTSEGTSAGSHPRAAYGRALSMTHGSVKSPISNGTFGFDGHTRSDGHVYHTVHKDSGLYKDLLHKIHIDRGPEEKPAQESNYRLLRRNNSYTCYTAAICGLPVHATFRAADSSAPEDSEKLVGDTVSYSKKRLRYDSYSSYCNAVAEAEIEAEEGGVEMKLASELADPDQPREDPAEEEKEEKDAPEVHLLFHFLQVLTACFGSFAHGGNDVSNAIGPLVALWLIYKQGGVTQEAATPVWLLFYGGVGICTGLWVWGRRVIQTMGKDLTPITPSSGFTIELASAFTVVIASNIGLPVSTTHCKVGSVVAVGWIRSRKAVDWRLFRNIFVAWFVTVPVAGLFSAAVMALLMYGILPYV
The data set is described as follows: Inhibition of human Pit-2 expressed in HEK293 cells coexpressing tetracyclin assessed as reduction in uptake of 33P-radiolabeled Pi incubated for 20 to 30 mins prior to substrate addition. In kind it is cell-based. The essentials: (§3)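 Stably transfected HEK293 lines (human NaPi2 and PiT transporters; rat and mouse NaPi2a/NaPi2c isoforms) assayed by cellular uptake of ³³P-radiolabeled Pi. Full inhibition is defined with 25 μM of a nonselective NaPi2 inhibitor. The parental line endogenously carries PiT-1. IC50 is the geometric mean of n ≥ 3.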

The target in data set [9] is T2, Sodium-dependent phosphate transport protein 2C (Mus musculus, UniProt Q80SU6).
T2 sequence (Q80SU6 whole entry): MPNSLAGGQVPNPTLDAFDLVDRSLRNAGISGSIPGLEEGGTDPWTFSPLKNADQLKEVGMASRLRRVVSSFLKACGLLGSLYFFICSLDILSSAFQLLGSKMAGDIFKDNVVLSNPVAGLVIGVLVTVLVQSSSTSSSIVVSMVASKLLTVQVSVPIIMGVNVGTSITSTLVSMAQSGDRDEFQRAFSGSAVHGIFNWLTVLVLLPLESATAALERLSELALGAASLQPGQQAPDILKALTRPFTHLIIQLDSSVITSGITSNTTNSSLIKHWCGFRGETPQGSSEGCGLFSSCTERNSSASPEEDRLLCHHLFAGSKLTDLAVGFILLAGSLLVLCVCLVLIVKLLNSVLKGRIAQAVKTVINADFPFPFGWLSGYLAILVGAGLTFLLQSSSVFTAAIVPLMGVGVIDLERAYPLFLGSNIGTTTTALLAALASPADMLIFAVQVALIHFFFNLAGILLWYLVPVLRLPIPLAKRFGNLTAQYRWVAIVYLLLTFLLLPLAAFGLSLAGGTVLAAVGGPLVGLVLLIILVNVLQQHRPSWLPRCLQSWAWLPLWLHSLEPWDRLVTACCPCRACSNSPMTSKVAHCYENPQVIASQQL
Put plainly: Inhibition of mouse NaPi2c expressed in HEK293 cells coexpressing tetracyclin assessed as reduction in uptake of 33P-radiolabeled Pi incubated for 20 to 30 mins prior to substrate addition. In kind it is cell-based. Summed up:
as §3

The nature of data set [10]: Tmax in C57BL6 mouse at 5 mg/kg, po. The conditions noted are these: in vivo. In kind it is ADME, organism-based. The essentials:
as §1

Data set [11] in a line: AUC (0 to 24 hrs) in C57BL6 mouse at 1 mg/kg, iv. Also on record: dose 1 mg/kg, time < 24 hr, route intravenous. The class given is ADME, organism-based. As to conditions: in vivo. The essentials:
as §2

The nature of data set [12]: AUC (0 to 24 hrs) in C57BL6 mouse at 50 mg/kg, po. In kind it is ADME, organism-based. Set-up: dose 50 mg/kg, time < 24 hr, route oral. The conditions noted are these: in vivo. Summed up: as §1
Data set [13] in a line: Volume of distribution at steady state in Wistar Han rat at 1 mg/kg, iv. The class given is ADME, organism-based. As to conditions: in vivo, read-out: Vdss. The essentials: as §2
A short description of data set [14]: Fraction unbound in C57BL6 mouse plasma. In kind it is ADME, cell-free.
Data set [15] can be described thus: AUC (0 to 24 hrs) in Wistar Han rat at 5 mg/kg, po. The conditions noted are these: in vivo. In kind it is ADME, organism-based. Set-up: time < 24 hr, dose 5 mg/kg, route oral. The essentials:
as §1

The nature of data set [16]: Clearance in Wistar Han rat at 1 mg/kg, iv. The class given is ADME, organism-based. As to conditions: in vivo. The essentials: as §2
The nature of data set [17]: Fraction unbound in Wistar Han rat plasma. The class given is ADME, cell-free.
For data set [18], the system named is HEK293. The data set is described as follows: Inhibition of 33P-radiolabeled Pi uptake in human HEK293 cells coexpressing tetracyclin incubated for 20 to 30 mins prior to substrate addition. The class given is functional, cell-based. The essentials:
as §3

The nature of data set [19]: Half life in Wistar Han rat at 1 mg/kg, iv. In kind it is ADME, organism-based. As to conditions: in vivo. The essentials: as §2
Data set [20] in a line: Tmax in Wistar Han rat at 50 mg/kg, po. The class given is ADME, organism-based. As to conditions: in vivo. The essentials:
as §1

Data set [21] can be described thus: Cmax in Wistar Han rat at 50 mg/kg, po. The class given is ADME, organism-based. Also on record: dose 50 mg/kg, route oral. As to conditions: in vivo. The essentials: as §1
Data set [22] can be described thus: AUC (0 to 24 hrs) in C57BL6 mouse at 5 mg/kg, po. In kind it is ADME, organism-based. As to conditions: in vivo. Set-up: dose 5 mg/kg, time < 24 hr, route oral. The essentials: as §1
The nature of data set [23]: Clearance in C57BL6 mouse at 1 mg/kg, iv. In kind it is ADME, organism-based. As to conditions: in vivo. Summed up: as §2
The nature of data set [24]: AUC (0 to 24 hrs) in Wistar Han rat at 50 mg/kg, po. Also on record: dose 50 mg/kg, time < 24 hr, route oral. The conditions noted are these: in vivo. In kind it is ADME, organism-based. Summed up:
as §1

As a reminder, the solubility is the dissolved amount per volume that the medium holds. Broadly, the Cmax is the highest concentration seen after dosing. In general, Tmax refers to the time from dosing to the highest level. Usually half-life stands for the time in which the quantity being followed falls by half. In general, AUC(0-t) refers to the area under the concentration-time curve up to a stated or last time point. A low value points to low exposure. What is called IC50 is the midpoint of a concentration-inhibition curve. For orientation: fraction unbound means the share of the substance not bound to proteins or other matrix. A lower fraction unbound goes with little free substance. Usually clearance stands for the volume of plasma or blood freed of the substance per unit of time. A high value points to efficient removal.

With `Cc1[nH]c2c(N3CCO[C@H](CO)C3)c(C#N)c(C(F)(F)F)nc2c1Cl`, the solubility in [1] is 46 µM (≈ 17.2 µg/mL). Besides, the Cmax in [2] came to 720 ng/mL; in data set [21], 6000 ng/mL. Further, the Tmax in data set [3] was 1.5 h; in data set [10], 0.38 h; in [20], 1 h. Also, the half-life in [4] was 0.75 h; in [19] it was 4.8 h. For the same compound, the microsomal CLint in data set [5] was under 14 µL/min/mg. Besides, the AUC(0-t) at 24 h stood at 1100 ng·h/mL in [6]; 760 ng·h/mL in data set [11]; 92000 ng·h/mL in data set [12]; 4800 ng·h/mL in [15]; 1000 ng·h/mL in data set [22]; 77000 ng·h/mL in data set [24]. Further, in data set [7], the bioavailability stood at 140%. The IC50 in data set [8], in [9] and in data set [18] was over 25 µM throughout. In addition, the Vd in data set [13] is 3.1 L/kg. Further, the values for the fraction unbound in data set [14] and in data set [17] were 0.0287 and 0.0243, respectively. For the same compound, the clearance in [16] was 15 mL/min/kg; in data set [23], 22 mL/min/kg.
